Experiment [1] deals with T1, 17-beta-hydroxysteroid dehydrogenase type 3 (Rattus norvegicus) (UniProt O54939).
T1 sequence (whole entry): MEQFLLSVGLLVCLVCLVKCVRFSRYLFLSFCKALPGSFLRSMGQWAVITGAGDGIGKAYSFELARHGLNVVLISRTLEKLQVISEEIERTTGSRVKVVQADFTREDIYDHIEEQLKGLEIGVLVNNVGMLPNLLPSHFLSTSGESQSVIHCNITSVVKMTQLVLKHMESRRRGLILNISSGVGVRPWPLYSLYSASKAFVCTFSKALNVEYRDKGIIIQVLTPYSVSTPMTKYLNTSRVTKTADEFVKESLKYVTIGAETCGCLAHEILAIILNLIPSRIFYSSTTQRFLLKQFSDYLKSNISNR
As to the kind of experiment: Inhibition of 17beta-HSD3 in rat testes microsomes using [14C]-4-androstene-3,17-dione as substrate measured based on 18% of initial enzyme transformation at 0.1 uM after 2 hrs. The conditions noted are these: Testis. Summed up: (§1)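 Rat testis microsomes: homogenate in phosphate/sucrose/EDTA buffer pH 7.5 with protease inhibitors, spun 12,500g, then pellet from 100,000g, at 4 °C. Reaction 2 h at 37 °C in 50 mM sodium phosphate pH 7.4, 20% glycerol, 1 mM EDTA, with NADPH and [14C]-Δ4-dione (50 nM). Inhibitor in DMSO. [14C]-T and substrate identified against reference steroids and quantified. Percent transformation and percent inhibition calculated.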

Experiment [2] has as its system LAPC4. As to the kind of experiment: Androgenic activity in human LAPC4 cells expressing androgen receptor assessed as induction of cell proliferation at 1 uM after 3 days by MTS assay relative to control. Format: functional. Summed up:
(§2)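 LAPC-4 (AR+) cells in RPMI-1640 with 5% dextran-coated charcoal-treated FBS to remove hormones. Triplicate cultures of 10,000 cells preincubated 24 h at 37 °C, 5% CO2. Compounds from 10^-2 M DMSO stock, diluted in medium, added for 3 days (final DMSO 0.05%; vehicle controls). Growth read by MTS. Androgenicity = % proliferation minus basal set at 100%.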
For orientation: Formazan colour is commonly taken as a measure of viable cells.

Experiment [3] has as its target T1, 17-beta-hydroxysteroid dehydrogenase type 3 (Rattus norvegicus). As to the kind of experiment: Inhibition of 17beta-HSD3 in rat testes microsomes using [14C]-4-androstene-3,17-dione as substrate measured based on 18% of initial enzyme transformation at 1 uM after 2 hrs. The following applies: Testis. The gist of the method: as §1
Experiment [4] relates to LAPC4. Nature of the experiment: Androgenic activity in human LAPC4 cells expressing androgen receptor assessed as induction of cell proliferation at 0.1 uM after 3 days by MTS assay relative to control. Format: functional. Summed up: as §2
The target of experiment [5] is T1, 17-beta-hydroxysteroid dehydrogenase type 3 (Rattus norvegicus). Nature of the experiment: Inhibition of 17beta-HSD3 in rat testes microsomes using [14C]-4-androstene-3,17-dione as substrate measured based on 18% of initial enzyme transformation at 0.01 uM after 2 hrs. The conditions noted are these: Testis. The gist of the method: as §1
The target is the same in experiment [6]. Nature of the experiment: Inhibition of 17beta-HSD3 in rat testes microsomes using [14C]-4-androstene-3,17-dione as substrate measured based on 4% of initial enzyme transformation at 1 uM after 2 hrs. The conditions noted are these: Testis. The gist of the method: as §1
For experiment [7] the target is unchanged. Nature of the experiment: Inhibition of 17beta-HSD3 in rat testes microsomes using [14C]-4-androstene-3,17-dione as substrate measured based on 4% of initial enzyme transformation at 10 uM after 2 hrs. The following applies: Testis. The gist of the method:
as §1

For orientation: inhibition means the change of the read-out against control, counted positive when it falls. In the case of `C[C@]12CC[C@@]3(C[C@@H]1CC[C@@H]1[C@@H]2CC[C@]2(C)C(=O)CC[C@@H]12)CN(Cc1ccc(C(F)(F)F)cc1C(F)(F)F)CC(=O)O3`, the inhibition worked out at 64.1% in experiment [1], 89.6% in experiment [3] and 18.3% in experiment [5]. In addition, the values for the Activity with LAPC4 [2] and in the experiment with LAPC4 [4] were 27% and 0%, respectively.
In the case of `C[C@]12CCC(=O)C[C@@H]1CC[C@@H]1[C@@H]2CC[C@]2(C)[C@@H](O)CC[C@@H]12` [STANOLONE], the Activity in the experiment with LAPC4 [2] was found to be 51.5%; in the experiment on LAPC4 [4] it was 28.8%.
`C[C@]12CC[C@@]3(C[C@@H]1CC[C@@H]1[C@@H]2CC[C@]2(C)C(=O)CC[C@@H]12)CN(Cc1ccc(I)cc1)CC(=O)O3`: the inhibition came out at 79% in experiment [1], 95.3% in experiment [3] and 12.2% in experiment [5]. The Activity turned out to be 15.9% with LAPC4 [2] and 0.9% in the experiment on LAPC4 [4].
For `C[C@]12CC[C@@]3(C[C@@H]1CC[C@@H]1[C@@H]2CC[C@]2(C)C(=O)CC[C@@H]12)CN(Cc1ccc(-c2cccc(C(F)(F)F)c2)cc1)CC(=O)O3`, in that order: 84.8%, 84.9%, 26.1%, 14.3% and 13.5%.
With `CC(C)C[C@H]1NC[C@]2(CC[C@@]3(C)[C@@H](CC[C@@H]4[C@@H]3CC[C@]3(C)C(=O)CC[C@@H]43)C2)OC1=O`, the results for the inhibition in experiment [1], in experiment [6] and in experiment [7] were 17.9%, 50.2% and 77.7%, respectively. Further, the Activity in the experiment with LAPC4 [2] is on record as 23.6%; in the experiment with LAPC4 [4], 7.9%.
On to `C[C@]12CC[C@@]3(C[C@@H]1CC[C@@H]1[C@@H]2CC[C@]2(C)C(=O)CC[C@@H]12)CN(Cc1cc(C(F)(F)F)cc(C(F)(F)F)c1)CC(=O)O3`, for which the results for the inhibition in experiment [1], in experiment [3] and in experiment [5] were 61.6%, 94.4% and 15.1%, respectively. Further, the Activity in the experiment on LAPC4 [2] is recorded as 5.9%; in the experiment on LAPC4 [4], 12%.
Consider `COC(=O)[C@@H](Cc1ccccc1)N1C[C@]2(CC[C@@]3(C)[C@@H](CC[C@@H]4[C@@H]3CC[C@]3(C)C(=O)CC[C@@H]43)C2)OC1=O`, for which the inhibition turned out to be 56.1% in experiment [1], 74.3% in experiment [6] and 80.8% in experiment [7]. Also, the Activity with LAPC4 [2] turned out to be 29.2%; in the experiment with LAPC4 [4], 0%.
With `C[C@]12CC[C@@]3(C[C@@H]1CC[C@@H]1[C@@H]2CC[C@]2(C)C(=O)CC[C@@H]12)CN(Cc1ccccc1)[C@H](Cc1ccccc1)C(=O)O3`, the Activity amounted to 50.1% in the experiment on LAPC4 [2] and 9.9% with LAPC4 [4]. The molecule also had an inhibition in experiment [6] of 61.7%.
Consider `C[C@]12CC[C@@]3(C[C@@H]1CC[C@@H]1[C@@H]2CC[C@]2(C)C(=O)CC[C@@H]12)CN(Cc1cccc(C(F)(F)F)c1)CC(=O)O3`, for which the inhibition in experiment [1] came to 54.1%; in experiment [3] it was 94.2%; in experiment [5], 17.7%. Also, the Activity in the experiment on LAPC4 [2] is listed as 27%; in the experiment on LAPC4 [4], 0%.
For `C=CCN1CC(=O)O[C@@]2(CC[C@@]3(C)[C@@H](CC[C@@H]4[C@@H]3CC[C@]3(C)C(=O)CC[C@@H]43)C2)C1`, in that order: 48.6%, 89%, 8.4%, 11.3% and 31%.
As for `CC(C)C[C@@H]1C(=O)O[C@@]2(CC[C@@]3(C)[C@@H](CC[C@@H]4[C@@H]3CC[C@]3(C)C(=O)CC[C@@H]43)C2)CN1Cc1ccccc1`, the inhibition in experiment [1] amounted to 45.9%; in experiment [6], 56.5%; in experiment [7] it was 82.3%. For the same molecule, the Activity is 47.7% with LAPC4 [2] and 6.2% with LAPC4 [4].
Consider `C[C@]12CC[C@@]3(C[C@@H]1CC[C@@H]1[C@@H]2CC[C@]2(C)C(=O)CC[C@@H]12)CN(Cc1ccccc1C(F)(F)F)CC(=O)O3`, for which the inhibition was found to be 77.9% in experiment [1], 83% in experiment [3] and 24.4% in experiment [5]. The Activity with LAPC4 [2] was 36.9%; in the experiment with LAPC4 [4], 0.5%.
As for `C[C@]12CC[C@@]3(C[C@@H]1CC[C@@H]1[C@@H]2CC[C@]2(C)C(=O)CC[C@@H]12)CN(Cc1ccc2ccccc2c1)CC(=O)O3`, the inhibition in experiment [1] is 88.3%; in experiment [3], 93.2%; in experiment [5], 0%. Further, the Activity in the experiment with LAPC4 [2] is 16.5%; in the experiment on LAPC4 [4] it was 22.3%.
The like results for `O=C1OC2(CCCCC2)CN(Cc2cn(Cc3ccccc3)nn2)[C@H]1Cc1ccccc1` were, in that order, 9.4%, 13.3%, 0%, 12.4% and 2.5%.
The like results for `C#CCN1CC2(CCCCC2)OC(=O)[C@@H]1Cc1ccccc1` were, in that order, 0%, 0%, 0%, 0% and 11.1%.
Regarding `C[C@]12CC[C@]3(CN[C@H](Cc4ccccc4)C(=O)O3)C[C@@H]1CC[C@@H]1[C@@H]2CC[C@]2(C)C(=O)CC[C@@H]12`, the values for the Activity in the experiment on LAPC4 [2] and in the experiment on LAPC4 [4] were 15.3% and 0%, respectively. Besides, the inhibition in experiment [7] was 70.6%.
Consider `COC(=O)[C@H](Cc1ccccc1)N1C[C@]2(CC[C@@]3(C)[C@@H](CC[C@@H]4[C@@H]3CC[C@]3(C)C(=O)CC[C@@H]43)C2)OC1=O`, for which the inhibition in experiment [1] was 48.3%; in experiment [6], 72.1%; in experiment [7], 87.7%. The Activity in the experiment on LAPC4 [2] and in the experiment on LAPC4 [4] was 0% each time.
In the case of `C[C@]12CC[C@@]3(C[C@@H]1CC[C@@H]1[C@@H]2CC[C@]2(C)C(=O)CC[C@@H]12)CN(Cc1cn(Cc2ccccc2)nn1)CC(=O)O3`, the values for the inhibition in experiment [1], in experiment [3] and in experiment [5] were 42.2%, 85.3% and 5.1%, respectively. For the same molecule, the Activity in the experiment with LAPC4 [2] was determined as 17.7%; with LAPC4 [4] it was 10%.
For `C[C@]12CC[C@]3(CN[C@@H](Cc4ccccc4)C(=O)O3)C[C@@H]1CC[C@@H]1[C@@H]2CC[C@]2(C)C(=O)CC[C@@H]12`, the results for the Activity with LAPC4 [2] and in the experiment on LAPC4 [4] were 36.5% and 3.9%, respectively. The inhibition is 75% in experiment [6] and 88.2% in experiment [7].
For the molecule `C[C@]12CC[C@@]3(C[C@@H]1CC[C@@H]1[C@@H]2CC[C@]2(C)C(=O)CC[C@@H]12)CN(Cc1cccc2ccccc12)CC(=O)O3`, the inhibition amounted to 79.1% in experiment [1], 94.5% in experiment [3] and 12.8% in experiment [5]. The Activity is given as 9.3% in the experiment with LAPC4 [2] and 3.8% in the experiment with LAPC4 [4].
As to `COC(=O)CN1C[C@]2(CC[C@@]3(C)[C@@H](CC[C@@H]4[C@@H]3CC[C@]3(C)C(=O)CC[C@@H]43)C2)OC1=O`, the inhibition in experiment [1] stood at 9%; in experiment [6], 54.6%; in experiment [7] it was 80.8%. In addition, the Activity in the experiment on LAPC4 [2] is recorded as 33.8%; in the experiment on LAPC4 [4], 11%.
The like results for `C[C@]12CC[C@]3(CNCC(=O)O3)C[C@@H]1CC[C@@H]1[C@@H]2CC[C@]2(C)C(=O)CC[C@@H]12` were, in that order, 0%, 44.7%, 82%, 32% and 9.7%.
For `C#CCN1CC(=O)O[C@@]2(CC[C@@]3(C)[C@@H](CC[C@@H]4[C@@H]3CC[C@]3(C)C(=O)CC[C@@H]43)C2)C1`, the inhibition came out at 34.1% in experiment [1], 80.7% in experiment [3] and 0.1% in experiment [5]. Moreover, the Activity in the experiment on LAPC4 [2] was found to be 25.5%; with LAPC4 [4], 20.1%.
`C[C@]12CC[C@@]3(C[C@@H]1CC[C@@H]1[C@@H]2CC[C@]2(C)C(=O)CC[C@@H]12)CN(Cc1ccccc1)[C@@H](Cc1ccccc1)C(=O)O3`: the Activity with LAPC4 [2] was 53.7%; in the experiment on LAPC4 [4] it was 6.1%. The values for the inhibition in experiment [6] and in experiment [7] were 81% and 83.6%, respectively.

(Values after ChEMBL document CHEMBL3603811, “Design, chemical synthesis and biological evaluation of 3-spiromorpholinone/3-spirocarbamate androsterone derivatives as inhibitors of 17β-hydroxysteroid dehydrogenase type 3” (Bioorg Med Chem, 2015).)
